What was measured:
[1] = folding enthalpy; higher = less favourable; fluorescence melt of hairpins on a sequencing array, two-state fit; conditions: sodium 0.088 M
Outline: (§1)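 Library hairpins on a sequenced MiSeq flow cell carried annealed Cy3 and quencher oligos, and their Cy3 fluorescence was imaged in 50 mM Na-HEPES pH 8.0 with 25 mM NaCl, in 2.5 °C steps up to 60 °C. Signals were normalised to Cy3 before quenching and to control constructs. Melting temperature and folding enthalpy were obtained from bootstrapped two-state fits, combined by inverse-variance weighting across four replicates, and the fitted temperatures were then raised by 9.35 °C to match UV melts.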

[2] = melting temperature; fluorescence melt of hairpins on a sequencing array, two-state fit, raised by 9.35 °C to match UV melts; conditions: sodium 0.088 M
Outline: as §1

Sequence	folding enthalpy [1] [kcal/mol]	Tm [2] [°C]
GCCAGAGGAAACTCTGGC (((((((....)))))))	-44.8	69.1
GCCAGCGAAAGCTATGGC ((((((....)))..)))	-21.4	55.3
GCCAGCGAAAGCTGAGGC ((((((....)))..)))	-15.5	53.5
GCCAGCGGAAACACTGGC (((((.(....).)))))	-39.2	52.8
GCCAGGCGAAAGCATAGC ((.(.((....)).).))	-11.1	37.8
GCCAGGCGAAAGCCGCGC ((..(((....)))..))	-18	58.4
GCCAGGCGAAAGCGCGGC (((..((....))..)))	-18.6	59.6
GCCAGGCGAAAGCGTAGC ((.(.((....)).).))	-7.64	38.9
GCCAGGCGAAAGCGTTGC ((.(.((....)).).))	-16.6	34.2
GCCAGGCGAAAGCTAGGC (((..((....))..)))	-27.9	61.3
GCCAGGCGAAAGCTCGGC (((..((....))..)))	-38.4	59.8
GCCAGGCGAAAGCTTAGC ((.(.((....)).).))	-10.9	32.3
GCCAGGGGAAACCCCGAC (.(.(((....))).).)	-9.47	32.6
GCCAGGGGAAACCCCGGC (((.(((....))).)))	-38.6	59.8
GCCAGGGGAAACCCTAGC ((.((((....)))).))	-22.8	41
GCCAGTCGAAAGACGGGC (((.(((....))).)))	-35	68.6
GCCAGTGGAAACACCAGC ((..(((....)))..))	-13.9	33.1
GCCAGTGGAAACACCGGC (((.(((....))).)))	-37.1	49.6
GCCAGTGGAAACATTGGC ((((.((....)).))))	-37	50.8
GCCAGTGGAAACGCTGGC (((((.(....).)))))	-41.8	61
GCCAGTGGAAACGTTGGC ((((..(....)..))))	-24.4	48.2
GCCATACGAAAGTAGGC (((.(((....))))))	-28.4	52.6
GCCATCACGAAAGTGGGC (((..(((....))))))	-19.4	47.2

Sequence	folding enthalpy [1] [kcal/mol]	Tm [2] [°C]
GCCATCGAAAGATAAGGC ((((((....)))..)))	-23.5	44.8
GCCATCGAAAGATAGGGC ((((((....)))..)))	-27.4	44.6
GCCATCGAAAGATGCGGC ((((((....)))..)))	-16.6	49.2
GCCATCGAAAGATTGGC ((((((....))).)))	-30.3	50.7
GCCATCGAAAGATTTGGC ((((((....)))..)))	-24.1	41.3
GCCATGCGAAAGCCTCGC ((.(.((....)).).))	-6.86	34
GCCATGCGAAAGCGCGGC (((..((....))..)))	-20	59.2
GCCATGCGAAAGCGTAGC ((.(.((....)).).))	-11.2	37
GCCATGCGAAAGCGTTGC ((.(.((....)).).))	-18.1	43.6
GCCATGTCGAAAGACGGC (((..(((....))))))	-20.1	51.5
GCCATTCGAAAGAAGGC (((.(((....))))))	-25.6	48.1
GCCATTCGAAAGAAGGGC (((.(((....))).)))	-41	59.4
GCCATTGGAAACAGTGGC ((((.((....)).))))	-45.3	50.7
GCCCACACGAAAGTGGGC (((..(((....))))))	-26.4	68
GCCCACCGAAAGGTCGGC (((.(((....))).)))	-40.4	53.5
GCCCACCGAAAGGTTGGC (((.(((....))).)))	-42.5	55.3
GCCCACGAAAGTGCCGGC ((((((....)))..)))	-16.1	46.6
GCCCACGAAAGTGCGGC ((((((....))).)))	-29.5	63.3
GCCCACGAAAGTGGAGGC ((((((....)))..)))	-15.5	52.5
GCCCACGCGAAAGCGGGC (((..(((....))))))	-11.9	61.8
GCCCACGGAAACGCAGGC (((..((....))..)))	-17.8	39.6
GCCCACGGAAACGCGAGC ((.(.((....)).).))	-14.7	28

— the array DNA melting data of Ke et al. (doi:10.1101/2024.01.08.574731)
